One assay concerns Tubulin (Bos taurus). Kind of assay: Inhibition of [3H]colchicine binding to tubulin at 1 uM.
The test system of assay [1] is K562. Put plainly: Antiproliferative activity against human K562 cell line. The assay is classed as functional, cell-based. Put shortly:
(§1)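 Exponentially growing cells in RPMI 1640 with 10% fetal calf serum, 2 mM L-glutamine, […], penicillin/streptomycin were exposed to increasing drug concentrations (DMSO stock 1 mg/mL, final DMSO ≤0.01%, matched DMSO controls). Cells counted by Coulter counter after 48 h. IC50 = concentration giving 50% inhibition versus untreated controls. Duplicate cultures per concentration, ≥3 independent experiments, mean ± SE.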

The next assay concerns L1210. Kind of assay: Antiproliferative activity against mouse L1210 cell line. The assay is classed as functional, cell-based. Put shortly: as §1
For a further assay, the target named is Tubulin (Bos taurus, UniProt Q6B856+Q862L2+Q862F3). Put plainly: Inhibition of tubulin polymerization in bovine brain by tubulin assembly assay. Put shortly: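 Purified bovine brain tubulin (10 µM) in glutamate buffer was preincubated with a concentration range of compound at 30 °C, then cooled to 0 °C. GTP was added, the mixture rewarmed to 30 °C and assembly followed by turbidity.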

The test system of assay [2] is K562. Put plainly: Cell cycle arrest in K562 cells at sub-G1 phase cell. In kind it is functional, cell-based. Particulars: Homo sapiens. Put shortly:
(§2)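 K562 cells cultured with compound at 3 or 10 nM, or at levels giving 50% and 75% growth inhibition, versus untreated cells. Cells (1 × 10⁶) stained with propidium iodide for 30 min. Sub-G1 (DNA-breakage) fraction measured by flow cytometry.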

Assay [3] concerns K562. Kind of assay: Induction of apoptosis in K562 cell line. The assay is classed as functional, Homo sapiens.
In assay [4] the test system is K562. Kind of assay: Cell cycle arrest in K562 cells at sub-G1 phase cell at 3 nM. The assay is classed as functional, cell-based. Particulars: Homo sapiens. The procedure, abridged: as §2
Assay [5] relates to K562. Kind of assay: Cell cycle arrest in K562 cells at sub-G1 phase cell at 10 nM. In kind it is functional, cell-based. The settings on record: Homo sapiens. The procedure, abridged:
as §2

The subject of assay [6] is K562. Put plainly: Cell cycle arrest in K562 cells at G2/M phase. In kind it is functional, cell-based. The settings on record: Homo sapiens. The procedure, abridged: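 K562 cells cultured 24 h with compound at concentrations giving 25%, 50% and 75% growth inhibition, or without compound. Cells (1 × 10⁶) stained with propidium iodide for 30 min and analysed by flow cytometry for G1, S, G2/M and sub-G1 fractions. DMSO vehicle.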

Calls of active or inactive are those of the source. No cut-off for these calls is given here.

As a reminder, the inhibition is the drop in the measured response relative to a control, in per cent. One may read the IC50 as the concentration needed to halve the response being measured.

The compound `COc1cc(C(=O)c2c(N)sc(-c3ccccc3)c2C)cc(OC)c1OC` yielded an inhibition in the assay on Tubulin (Bos taurus) of 37%. In addition, the IC50 stood at 6.42 nM with K562 [1], 18.2 nM in the assay on L1210 and 2.2 µM at Tubulin.
Regarding `COc1cc(C(=O)c2c(-c3ccccc3)csc2N)cc(OC)c1OC`, the IC50 in the assay with K562 [1] and in the assay with L1210 was greater than 10000 nM throughout.
`COc1cc(C(=O)c2ccsc2N)cc(OC)c1OC`: the IC50 with K562 [1] was found to be 1270 nM; in the assay on L1210, 3150 nM.
`COc1cc(C(=O)c2c(N)sc(-c3ccccc3)c2-c2ccccc2)cc(OC)c1OC`: the IC50 with K562 [1] stood at 8500 nM; with L1210 it was 6950 nM.
The compound `COc1cc(C(=O)c2cc(-c3ccc(Cl)cc3)sc2N)cc(OC)c1OC` showed an inhibition in the assay with Tubulin (Bos taurus) of 68%. The IC50 is 14.7 nM in the assay with K562 [1], 6.96 nM with L1210 and 0.98 µM at Tubulin.
As for `COc1cc(C(=O)c2cc(-c3ccccc3)sc2N)cc(OC)c1OC`, the inhibition with Tubulin (Bos taurus) worked out at 60%. The IC50 in the assay with K562 [1] is 3.75 nM; in the assay on L1210, 2.52 nM; at Tubulin, 1.9 µM. For the same compound, the outcome with K562 [2], in the assay on K562 [4] and in the assay with K562 [5] was Active. Also, the Activity with K562 [3] was found to be 87.5%.
As for `COc1cccc(-c2cc(C(=O)c3cc(OC)c(OC)c(OC)c3)c(N)s2)c1`, the inhibition with Tubulin (Bos taurus) was 58%. Moreover, the IC50 is 10.1 nM with K562 [1], 20.8 nM in the assay with L1210 and 1.7 µM at Tubulin.
Take `COc1cc(C(=O)c2cc(Br)sc2N)cc(OC)c1OC`: the IC50 was 1680 nM in the assay on K562 [1] and 4250 nM with L1210.
For `COc1ccccc1-c1cc(C(=O)c2cc(OC)c(OC)c(OC)c2)c(N)s1`, in that order: 7.75 nM and 9 nM.
In the case of `COc1ccc(C(=O)c2cc(-c3ccccc3)sc2N)cc1OC`, the figures for the IC50 in the assay with K562 [1] and in the assay on L1210 were 85.5 nM and 537 nM, respectively.
In the assay with Tubulin (Bos taurus), `COc1cc(C(=O)c2cc(-c3ccc(C)cc3)sc2N)cc(OC)c1OC` returned an inhibition of 71%. Further, the IC50 in the assay on K562 [1] came to 4.72 nM; in the assay with L1210 it was 3.52 nM; on Tubulin, 1.1 µM. The result in the assay on K562 [2] was Active. This compound displayed an Activity in the assay on K562 [3] of 20.5%.
In the case of `COc1ccc(C(=O)c2cc(-c3ccccc3)sc2N)cc1`, the IC50 is 4670 nM in the assay with K562 [1] and greater than 10000 nM in the assay with L1210.
As to `COc1cc(C(=O)c2cc(-c3ccc(C(F)(F)F)cc3)sc2N)cc(OC)c1OC`, the IC50 with K562 [1] is 70.3 nM; with L1210, 73.7 nM.
The matching figures for `CCc1cc(C(=O)c2cc(OC)c(OC)c(OC)c2)c(N)s1`: 9000 nM and greater than 10000 nM.
For `COc1cc(C(=O)c2cc(-c3ccc(Cl)c(Cl)c3)sc2N)cc(OC)c1OC`, in that order: 362 nM and 337 nM.
For `COc1cc(C(=O)c2cc(-c3ccc(F)cc3)sc2N)cc(OC)c1OC`, the inhibition in the assay on Tubulin (Bos taurus) came out at 82%. For the same compound, the IC50 in the assay with K562 [1] is 2.82 nM; in the assay on L1210 it was 2.15 nM; against Tubulin, 1.1 µM. Further, the Activity result was “Dose-dependent effect” with K562 [6] and 64.5% with K562 [3]. The outcome in the assay on K562 [2] was Active.
For `COc1cc(C(=O)c2cc(I)sc2N)cc(OC)c1OC`, the IC50 in the assay with K562 [1] worked out at 342 nM; with L1210, 1150 nM.
For `CCCCCc1cc(C(=O)c2cc(OC)c(OC)c(OC)c2)c(N)s1`, in that order: 1490 nM and 1320 nM.
For `COc1cc(C(=O)c2c(C)csc2N)cc(OC)c1OC`, in that order: 219 nM and 262 nM.
As for `COc1ccc(-c2cc(C(=O)c3cc(OC)c(OC)c(OC)c3)c(N)s2)cc1`, the inhibition in the assay on Tubulin (Bos taurus) was determined as 64%. For the same compound, the IC50 is 4.47 nM in the assay on K562 [1], 6.52 nM in the assay with L1210 and 1.7 µM on Tubulin.
Regarding `COc1cc(C(=O)c2cc(-c3ccc(OC)c(OC)c3OC)sc2N)cc(OC)c1OC`, the IC50 was found to be 1100 nM in the assay with K562 [1] and 1650 nM in the assay with L1210.
The matching figures for `COc1ccc(/C=C\c2cc(OC)c(OC)c(OC)c2)cc1O` [COMBRETASTATIN A4]: 3.6 nM and 8.3 nM.
For `COc1cc(C(=O)c2c(N)sc(C)c2C)cc(OC)c1OC`, in that order: 790 nM and 3900 nM.

For the origin of these results see ChEMBL document CHEMBL1138047, “Synthesis and biological evaluation of 2-amino-3-(3',4',5'-trimethoxybenzoyl)-5-aryl thiophenes as a new class of potent antitubulin agents” (J Med Chem, 2006).
